Test results taken from ChEMBL document CHEMBL1125739, “A new class of HIV-1-specific 6-substituted acyclouridine derivatives: synthesis and anti-HIV-1 activity of 5- or 6-substituted analogues of 1-[(2-hydroxyethoxy)methyl]-6-(phenylthio)thymine (HEPT)” (J Med Chem, 1991).
pEC50: −log10 of the molar value.

Experiments:
[1] = test system: Human immunodeficiency virus; experiment: Effective concentration required to achieve 50% protection of MT-4 cells against the cytopathic effect of HIV-1 (HTLV-IIIB).; assay type: functional, organism-based; conditions: Human immunodeficiency virus 1, MT4
Summary of the method: (§1)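 MT-4 cells at 2.5×10^5 cells/mL infected with 1000 CCID50 of the named HIV strain, then plated at once over a range of compound concentrations. Incubation at 37 °C for 4 days or 5 days. Viable cells read by MTT. EC50 is the concentration giving 50% protection from virus-induced cytopathic effect.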

MT4 [2] = experiment: Cytotoxic concentration required to reduce the viability of mock-infected MT-4 cells by 50%; assay type: functional; conditions: Homo sapiens
Summary of the method: (§2)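 Mock-infected MT-4 cells at 2.5×10^5 cells/mL plated with various concentrations of compound, run in parallel with the antiviral assay. Viable cells counted by MTT after 4 days or 5 days at 37 °C. CC50 is the concentration that lowers viability by 50%.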

MT4 [3] = experiment: Selectivity Index measured as the ratio of CC50 to that of EC50 values.
[4] = test system: Human immunodeficiency virus; experiment: Effective concentration required to achieve 50% protection of MT-4 cells against the cytopathic effect of HIV-1 (HTLV-IIIB strain) and determined on 4th day after virus infection.; assay type: functional, organism-based; conditions: Human immunodeficiency virus 1, MT4; summary of the method: as §1
[5] = test system: Human immunodeficiency virus; experiment: Effective concentration required to achieve 50% protection of MT-4 cells against the cytopathic effect of HIV-1 (HTLV-IIIRF strain) and determined on 4th day after virus infection.; assay type: functional, organism-based; conditions: Human immunodeficiency virus 1, MT4; summary of the method: as §1
[6] = test system: Human immunodeficiency virus; experiment: Effective concentration required to achieve 50% protection of MT-4 cells against the cytopathic effect of HIV-2 ((LAV-2EHO strain) and determined on 4th day after virus infection.; assay type: functional, organism-based; conditions: Human immunodeficiency virus 1, MT4; summary of the method: as §1
[7] = test system: Human immunodeficiency virus; experiment: Effective concentration required to achieve 50% protection of MT-4 cells against the cytopathic effect of HIV-2 (LAV-2ROD strain) and determined on 4th day after virus infection.; assay type: functional, organism-based; conditions: Human immunodeficiency virus 1, MT4; summary of the method: as §1
[8] = test system: Human immunodeficiency virus; experiment: Cytotoxic concentration required to reduce the viability of mock-infected MT-4 cells (HIV-1 HTLV-IIIB strain) by 50% was determined on 4th day after virus infection.; assay type: functional; conditions: Human immunodeficiency virus 1, MT4; summary of the method: as §2

With `Cc1c(Br)n(COCCO)c(=O)[nH]c1=O` the pEC50 [1] was < 3.74, the CC50 (MT4 [2]) was 180 µM and the Selectivity index (MT4 [3]) was <1.
In the case of `Cc1c(Oc2ccccc2)n(COCCO)c(=O)[nH]c1=O`, the pEC50 [1] was 4.07, the CC50 (MT4 [2]) was 345 µM and the Selectivity index (MT4 [3]) was 4.1.
For `O=C(c1ccccc1)c1c(Sc2ccccc2)n(COCCO)c(=O)[nH]c1=O`, the pEC50 [1] was < 4.89, the CC50 (MT4 [2]) was 13 µM and the Selectivity index (MT4 [3]) was <1.
For `Cc1c(OC2CCCCC2)n(COCCO)c(=O)[nH]c1=O`, the pEC50 [1] was < 3.40, the CC50 (MT4 [2]) was 400 µM and the Selectivity index (MT4 [3]) was <1.
In the case of `CSc1c(C)c(=O)[nH]c(=O)n1COCCO`, the pEC50 [1] was < 3.60 and the CC50 (MT4 [2]) was > 250 µM.
`CCSc1c(C)c(=O)[nH]c(=O)n1COCCO` was tested, and the pEC50 [1] was < 3.60 and the CC50 (MT4 [2]) was > 250 µM.
`COc1c(C)c(=O)[nH]c(=O)n1COCCO` was tested, and the pEC50 [1] was < 3.32, the CC50 (MT4 [2]) was 484 µM and the Selectivity index (MT4 [3]) was <1.
For `CCCCSc1c(C)c(=O)[nH]c(=O)n1COCCO`, the pEC50 [1] was 3.89 and the CC50 (MT4 [2]) was > 250 µM.
`C=Cc1c(Sc2ccccc2)n(COCCO)c(=O)[nH]c1=O` showed a pEC50 [1] of 5.96, a CC50 (MT4 [2]) of 76 µM and a Selectivity index (MT4 [3]) of 69.
With `Cc1c(C(O)c2ccccc2)n(COCCO)c(=O)[nH]c1=O` (centres undefined) the pEC50 [1] was < 3.40, the CC50 (MT4 [2]) was 400 µM and the Selectivity index (MT4 [3]) was <1.
With `C#Cc1c(C)c(=O)[nH]c(=O)n1COCCO` the pEC50 [1] was < 5.26, the CC50 (MT4 [2]) was 5.5 µM and the Selectivity index (MT4 [3]) was <1.
`Cc1c(/C=C/c2ccccc2)n(COCCO)c(=O)[nH]c1=O` was tested, and the pEC50 [1] was < 3.60 and the CC50 (MT4 [2]) was > 250 µM.
`O=c1[nH]c(=O)n(COCCO)c(Sc2ccccc2)c1Cc1ccccc1` was tested, and the pEC50 [1] was < 4.64, the CC50 (MT4 [2]) was 23 µM and the Selectivity index (MT4 [3]) was <1.
In the case of `Cc1c(Nc2ccccc2)n(COCCO)c(=O)[nH]c1=O`, the pEC50 [1] was < 3.49, the CC50 (MT4 [2]) was 327 µM and the Selectivity index (MT4 [3]) was <1.
`Cc1c(Sc2ccccc2)n(COCCO)c(=O)[nH]c1=O` [HEPT] showed a pEC50 [1] of 5.15, a pEC50 [4] of 5.19 and a pEC50 [5] of 5.09. For the same compound, the pEC50 [6] was < 3.60, the pEC50 [7] was < 3.60 and the CC50 [8] was > 500 µM. It also gave a CC50 (MT4 [2]) of 740 µM.
In the case of `C=Cc1c(C)c(=O)[nH]c(=O)n1COCCO`, the pEC50 [1] was < 3.60 and the CC50 (MT4 [2]) was > 250 µM.
For `Cc1c(SC(C)(C)C)n(COCCO)c(=O)[nH]c1=O`, the pEC50 [1] was < 3.44, the CC50 (MT4 [2]) was 366 µM and the Selectivity index (MT4 [3]) was <1.
With `Nc1ncnc2c1ncn2[C@H]1CC[C@@H](CO)O1` the pEC50 [1] was 5.20, the CC50 (MT4 [2]) was 890 µM and the Selectivity index (MT4 [3]) was 141.
With `Cc1c(NC2CCCCC2)n(COCCO)c(=O)[nH]c1=O` the pEC50 [1] was < 3.42, the CC50 (MT4 [2]) was 337 µM and the Selectivity index (MT4 [3]) was <1.
With `Cc1c(SC2CCCCC2)n(COCCO)c(=O)[nH]c1=O` the pEC50 [1] was 5.09, the pEC50 [4] was 5.11 and the pEC50 [5] was 5.10. The pEC50 [6] was < 3.60, the pEC50 [7] was < 3.60 and the CC50 [8] was 440 µM. The CC50 (MT4 [2]) was 664 µM and the Selectivity index (MT4 [3]) was 81.
With `Cc1c(C(=O)c2ccccc2)n(COCCO)c(=O)[nH]c1=O` the pEC50 [1] was < 3.44, the CC50 (MT4 [2]) was 366 µM and the Selectivity index (MT4 [3]) was <1.
`O=c1[nH]c(=O)n(COCCO)c(Sc2ccccc2)c1/C=C/c1ccccc1` gave a pEC50 [1] of 5.22, a CC50 (MT4 [2]) of 95 µM and a Selectivity index (MT4 [3]) of 16.
`O=c1[nH]c(=O)n(COCCO)c(Sc2ccccc2)c1I` was tested, and the pEC50 [1] was 5.44, the CC50 (MT4 [2]) was 20 µM and the Selectivity index (MT4 [3]) was 5.6.
In the case of `Cc1c(C#Cc2ccccc2)n(COCCO)c(=O)[nH]c1=O`, the pEC50 [1] was < 4.85, the CC50 (MT4 [2]) was 14 µM and the Selectivity index (MT4 [3]) was <1.
`Cc1c(Cl)n(COCCO)c(=O)[nH]c1=O` was tested, and the pEC50 [1] was < 3.60 and the CC50 (MT4 [2]) was > 250 µM.
With `Nc1ccn([C@H]2CC[C@@H](CO)O2)c(=O)n1` [ZALCITABINE] the pEC50 [1] was 6.52, the CC50 (MT4 [2]) was 40 µM and the Selectivity index (MT4 [3]) was 133.
For `C#Cc1c(Sc2ccccc2)n(COCCO)c(=O)[nH]c1=O`, the pEC50 [1] was < 4.74, the CC50 (MT4 [2]) was 18 µM and the Selectivity index (MT4 [3]) was <1.
In the case of `C/C=C/c1c(C)c(=O)[nH]c(=O)n1COCCO`, the pEC50 [1] was < 3.60 and the CC50 (MT4 [2]) was > 250 µM.
For `CC#Cc1c(Sc2ccccc2)n(COCCO)c(=O)[nH]c1=O`, the pEC50 [1] was < 4.72, the CC50 (MT4 [2]) was 19 µM and the Selectivity index (MT4 [3]) was <1.
With `O=c1[nH]c(=O)n(COCCO)c(Sc2ccccc2)c1Sc1ccccc1` the pEC50 [1] was < 4.68, the CC50 (MT4 [2]) was 21 µM and the Selectivity index (MT4 [3]) was <1.
In the case of `CC#Cc1c(C)c(=O)[nH]c(=O)n1COCCO`, the pEC50 [1] was < 3.60 and the CC50 (MT4 [2]) was > 250 µM.
`O=c1[nH]c(=O)n(COCCO)c(Sc2ccccc2)c1C#Cc1ccccc1` was tested, and the pEC50 [1] was < 5.47, the CC50 (MT4 [2]) was 3.4 µM and the Selectivity index (MT4 [3]) was <1.
Work on `O=c1[nH]c(=O)n(COCCO)c(Sc2ccccc2)c1C=C(c1ccccc1)c1ccccc1` yielded a pEC50 [1] of 6.08, a CC50 (MT4 [2]) of 21 µM and a Selectivity index (MT4 [3]) of 25.
In the case of `Cc1c(Cc2ccccc2)n(COCCO)c(=O)[nH]c1=O`, the pEC50 [1] was 4.64, the CC50 (MT4 [2]) was 352 µM and the Selectivity index (MT4 [3]) was 15.
With `CC(C)C(=O)c1c(Sc2ccccc2)n(COCCO)c(=O)[nH]c1=O` the pEC50 [1] was < 4.92, the CC50 (MT4 [2]) was 12 µM and the Selectivity index (MT4 [3]) was <1.
Compound `Cc1cn([C@H]2C[C@H](N=[N+]=[N-])[C@@H](CO)O2)c(=O)[nH]c1=O` [ZIDOVUDINE] has a pEC50 [1] of 7.80, a CC50 (MT4 [2]) of 20 µM and a Selectivity index (MT4 [3]) of 1250.
